Data published in article PMC10957407 (Food Chemistry: X, 2024).
In brackets after ≈: the same amount, converted by molar mass. Values belong to the molecule of their own block, whether it stands above or below them.

How the values were obtained:
1-G12 = assay: icELISA with mAb 1-G12; type: binding, Balb/c mice; conditions: for CR: CR%=IC50 6-GG/IC50 test compound x100%
How it was run: (§1)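 Ascites-derived mAbs (caprylic acid–ammonium sulfate purified) from female Balb/c mice immunized with hapten–BSA. Plates coated with hapten–OVA in carbonate buffer (0.5 mol L−1, pH 9.6), blocked with 5% skim milk, washed with PBST, and detected with goat anti-mouse IgG-HRP; reaction stopped with 2 mol L−1 H2SO4. Analyte stocks (1 mg/mL, 70% methanol) were diluted in 10% methanol-PBS. IC50 values were fitted, and cross-reactivity was calculated for capsaicinoids, gingerol derivatives and eight other compounds.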

1-F12 = assay: icELISA with mAb 1-F12; type: binding, Balb/c mice; conditions: for CR: CR%=IC50 6-GG/IC50 test compound x100%
How it was run: as §1

1-D6 = assay: icELISA with mAb 1-D6; type: binding, Balb/c mice; conditions: for CR: CR%=IC50 6-GG/IC50 test compound x100%
How it was run: as §1

6-AT6 = assay: icELISA with mAb 6-AT6; type: binding
5-3H1 = assay: icELISA with mAb 5-3H1; type: binding
4-AT4 = assay: icELISA with mAb 4-AT4; type: binding
3-LD3 = assay: icELISA with mAb 3-LD3; type: binding
2-LD2 = assay: icELISA with mAb 2-LD2; type: binding
5-D8 = assay: icELISA with mAb 5-D8; type: binding
[1] = mAb 1-G12, specific evaluation (Table 1, Fig. 3D)
[2] = mAb 1-F12, specific evaluation (Table 1, Fig. 3B)
[3] = mAb 1-D6, specific evaluation (Table 1, Fig. 3C)
[4] = coating antigen Hapten 1-OVA, mAb 1-G12
[5] = coating antigen Hapten 2-OVA, mAb 1-G12
[6] = coating antigen Hapten 3-OVA, mAb 1-G12
[7] = coating antigen Hapten 4-OVA, mAb 1-G12
[8] = coating antigen Hapten 5-OVA, mAb 1-G12
[9] = coating antigen Hapten 6-OVA, mAb 1-G12
[10] = coating antigen Hapten 1-OVA, mAb 1-F12
[11] = coating antigen Hapten 2-OVA, mAb 1-F12
[12] = coating antigen Hapten 3-OVA, mAb 1-F12
[13] = coating antigen Hapten 4-OVA, mAb 1-F12
[14] = coating antigen Hapten 5-OVA, mAb 1-F12 (optimal combination)
[15] = coating antigen Hapten 6-OVA, mAb 1-F12
[16] = coating antigen Hapten 1-OVA, mAb 1-D6
[17] = coating antigen Hapten 2-OVA, mAb 1-D6
[18] = coating antigen Hapten 3-OVA, mAb 1-D6
[19] = coating antigen Hapten 4-OVA, mAb 1-D6
[20] = coating antigen Hapten 5-OVA, mAb 1-D6
[21] = coating antigen Hapten 6-OVA, mAb 1-D6

IC50 (1-G12; [1]): >4 µg/mL
IC50 (1-F12; [2]): >4 µg/mL
IC50 (1-D6; [3]): >4 µg/mL
Compound: COc1cccc(CNC(=O)CC#N)c1 [2-Cyano-N-(3-methoxybenzyl) acetamide]
CR (1-G12; mAb 1-G12): <14.01%
CR (1-F12; mAb 1-F12): <12.66%
CR (1-D6; mAb 1-D6): <1.48%

IC50 (1-G12; [1]): >4 µg/mL
IC50 (1-F12; [2]): >4 µg/mL
IC50 (1-D6; [3]): 1.9528 µg/mL (≈ 6.06 µM)
Compound: CCCCCCCC(=O)CCc1cc(OC)c(O)c(C(=O)O)c1 [2-hydroxy-3-methoxy-5-(3-oxodecyl) benzoic acid]
CR (1-G12; mAb 1-G12): <14.01%
CR (1-F12; mAb 1-F12): <12.66%
CR (1-D6; mAb 1-D6): 3.03%

IC50 (1-G12; [1]): >4 µg/mL
IC50 (1-F12; [2]): >4 µg/mL
IC50 (1-D6; [3]): 2.17533 µg/mL (≈ 11.1 µM)
Compound: COc1cc(CCC(=O)O)ccc1O [3-(4-Hydroxy-3-methoxyphenyl) propionic Acid]
CR (1-G12; mAb 1-G12): <14.01%
CR (1-F12; mAb 1-F12): <12.66%
CR (1-D6; mAb 1-D6): 2.72%

IC50 (6-AT6; coating antigen Hapten 1-OVA): >4 µg/mL
IC50 (6-AT6; coating antigen Hapten 2-OVA): >4 µg/mL
IC50 (6-AT6; coating antigen Hapten 3-OVA): >4 µg/mL
IC50 (6-AT6; coating antigen Hapten 4-OVA): >4 µg/mL
IC50 (6-AT6; coating antigen Hapten 5-OVA): >4 µg/mL
IC50 (6-AT6; coating antigen Hapten 6-OVA): >4 µg/mL
IC50 (1-G12; [4]): 1.22906 µg/mL (≈ 4.02 µM)
IC50 (1-G12; [5]): >4 µg/mL
IC50 (1-G12; [6]): >4 µg/mL
IC50 (1-G12; [7]): 0.83506 µg/mL (≈ 2.73 µM)
IC50 (1-G12; [8]): 0.33939 µg/mL (≈ 1.11 µM)
IC50 (1-G12; [9]): 0.66185 µg/mL (≈ 2.17 µM)
IC50 (1-G12; [1]): 1.22906 µg/mL (≈ 4.02 µM)
IC50 (5-3H1; coating antigen Hapten 1-OVA): 1.15967 µg/mL (≈ 3.8 µM)
IC50 (5-3H1; coating antigen Hapten 2-OVA): 0.547 µg/mL (≈ 1.79 µM)
IC50 (5-3H1; coating antigen Hapten 3-OVA): 0.79417 µg/mL (≈ 2.6 µM)
IC50 (5-3H1; coating antigen Hapten 4-OVA): 0.02586 µg/mL (≈ 0.0847 µM)
IC50 (5-3H1; coating antigen Hapten 5-OVA): 0.10327 µg/mL (≈ 0.338 µM)
IC50 (4-AT4; coating antigen Hapten 1-OVA): 0.00502 µg/mL (≈ 0.0164 µM)
IC50 (4-AT4; coating antigen Hapten 2-OVA): 0.13283 µg/mL (≈ 0.435 µM)
IC50 (4-AT4; coating antigen Hapten 3-OVA): 0.27036 µg/mL (≈ 0.885 µM)
IC50 (4-AT4; coating antigen Hapten 4-OVA): 0.00651 µg/mL (≈ 0.0213 µM)
IC50 (4-AT4; coating antigen Hapten 5-OVA): 0.00379 µg/mL (≈ 0.0124 µM)
IC50 (1-F12; [10]): 0.58442 µg/mL (≈ 1.91 µM)
IC50 (1-F12; [11]): >4 µg/mL
IC50 (1-F12; [12]): >4 µg/mL
IC50 (1-F12; [13]): 0.79654 µg/mL (≈ 2.61 µM)
IC50 (1-F12; [14]): 0.48151 µg/mL
IC50 (1-F12; [15]): 1.35443 µg/mL (≈ 4.43 µM)
IC50 (5-D8; coating antigen Hapten 1-OVA): 0.03987 µg/mL (≈ 0.131 µM)
IC50 (5-D8; coating antigen Hapten 2-OVA): 0.54041 µg/mL (≈ 1.77 µM)
IC50 (5-D8; coating antigen Hapten 3-OVA): 0.56457 µg/mL (≈ 1.85 µM)
IC50 (5-D8; coating antigen Hapten 4-OVA): 0.02878 µg/mL (≈ 0.0942 µM)
IC50 (5-D8; coating antigen Hapten 5-OVA): 0.04559 µg/mL (≈ 0.149 µM)
IC50 (1-D6; [16]): >4 µg/mL
IC50 (1-D6; [17]): >4 µg/mL
IC50 (1-D6; [18]): >4 µg/mL
IC50 (1-D6; [19]): 0.91716 µg/mL (≈ 3 µM)
IC50 (1-D6; [20]): 0.93917 µg/mL (≈ 3.08 µM)
IC50 (1-D6; [21]): 0.26434 µg/mL (≈ 0.866 µM)
IC50 (1-D6; [3]): >4 µg/mL
Compound: COc1cc(CNC(=O)CCCC/C=C/C(C)C)ccc1O [CPC, Capsaicin]
CR (1-G12; mAb 1-G12): 45.61%
IC50 (3-LD3; coating antigen Hapten 2-OVA): 0.01016 µg/mL (≈ 0.0333 µM)
IC50 (3-LD3; coating antigen Hapten 3-OVA): 0.03008 µg/mL (≈ 0.0985 µM)
IC50 (3-LD3; coating antigen Hapten 4-OVA): 0.00387 µg/mL (≈ 0.0127 µM)
IC50 (2-LD2; coating antigen Hapten 1-OVA): 0.11875 µg/mL (≈ 0.389 µM)
IC50 (2-LD2; coating antigen Hapten 2-OVA): 0.00961 µg/mL (≈ 0.0315 µM)
IC50 (2-LD2; coating antigen Hapten 3-OVA): 0.01715 µg/mL (≈ 0.0562 µM)
IC50 (2-LD2; coating antigen Hapten 4-OVA): 0.00119 µg/mL (≈ 0.0039 µM)
CR (1-F12; mAb 1-F12): 86.62%
CR (1-D6; mAb 1-D6): <1.48%

IC50 (6-AT6; coating antigen Hapten 1-OVA): >4 µg/mL
IC50 (6-AT6; coating antigen Hapten 2-OVA): >4 µg/mL
IC50 (6-AT6; coating antigen Hapten 3-OVA): >4 µg/mL
IC50 (6-AT6; coating antigen Hapten 4-OVA): >4 µg/mL
IC50 (6-AT6; coating antigen Hapten 5-OVA): 1.46054 µg/mL (≈ 4.75 µM)
IC50 (6-AT6; coating antigen Hapten 6-OVA): >4 µg/mL
IC50 (1-G12; [4]): 0.70085 µg/mL (≈ 2.28 µM)
IC50 (1-G12; [5]): >4 µg/mL
IC50 (1-G12; [6]): >4 µg/mL
IC50 (1-G12; [7]): 0.72469 µg/mL (≈ 2.36 µM)
IC50 (1-G12; [8]): 0.37358 µg/mL (≈ 1.22 µM)
IC50 (1-G12; [9]): 0.35151 µg/mL (≈ 1.14 µM)
IC50 (1-G12; [1]): 0.70085 µg/mL (≈ 2.28 µM)
IC50 (5-3H1; coating antigen Hapten 1-OVA): 0.01598 µg/mL (≈ 0.052 µM)
IC50 (5-3H1; coating antigen Hapten 2-OVA): 0.10263 µg/mL (≈ 0.334 µM)
IC50 (5-3H1; coating antigen Hapten 3-OVA): 0.25386 µg/mL (≈ 0.826 µM)
IC50 (5-3H1; coating antigen Hapten 4-OVA): 0.01135 µg/mL (≈ 0.0369 µM)
IC50 (5-3H1; coating antigen Hapten 5-OVA): 0.03124 µg/mL (≈ 0.102 µM)
IC50 (4-AT4; coating antigen Hapten 1-OVA): 0.00581 µg/mL (≈ 0.0189 µM)
IC50 (4-AT4; coating antigen Hapten 2-OVA): 0.05733 µg/mL (≈ 0.186 µM)
IC50 (4-AT4; coating antigen Hapten 3-OVA): 0.25387 µg/mL (≈ 0.826 µM)
IC50 (4-AT4; coating antigen Hapten 4-OVA): 0.01068 µg/mL (≈ 0.0347 µM)
IC50 (4-AT4; coating antigen Hapten 5-OVA): 0.00313 µg/mL (≈ 0.0102 µM)
IC50 (1-F12; [10]): 0.55714 µg/mL (≈ 1.81 µM)
IC50 (1-F12; [11]): >4 µg/mL
IC50 (1-F12; [12]): >4 µg/mL
IC50 (1-F12; [13]): 0.41585 µg/mL (≈ 1.35 µM)
IC50 (1-F12; [14]): 0.14358 µg/mL
IC50 (1-F12; [15]): 0.8841 µg/mL (≈ 2.88 µM)
IC50 (1-F12; [2]): 0.55714 µg/mL (≈ 1.81 µM)
IC50 (5-D8; coating antigen Hapten 1-OVA): 0.00582 µg/mL (≈ 0.0189 µM)
IC50 (5-D8; coating antigen Hapten 2-OVA): 0.16652 µg/mL (≈ 0.542 µM)
IC50 (5-D8; coating antigen Hapten 3-OVA): 0.05575 µg/mL (≈ 0.181 µM)
IC50 (5-D8; coating antigen Hapten 4-OVA): 0.0109 µg/mL (≈ 0.0355 µM)
IC50 (5-D8; coating antigen Hapten 5-OVA): 0.01319 µg/mL (≈ 0.0429 µM)
IC50 (1-D6; [16]): 0.96982 µg/mL (≈ 3.15 µM)
IC50 (1-D6; [17]): >4 µg/mL
IC50 (1-D6; [18]): >4 µg/mL
IC50 (1-D6; [19]): 0.70128 µg/mL (≈ 2.28 µM)
IC50 (1-D6; [20]): 0.58873 µg/mL (≈ 1.91 µM)
IC50 (1-D6; [21]): 0.16792 µg/mL (≈ 0.546 µM)
IC50 (1-D6; [3]): 0.96982 µg/mL (≈ 3.15 µM)
Compound: COc1cc(CNC(=O)CCCCCCC(C)C)ccc1O [DCPC, dihydrocapsaicin]
CR (1-G12; mAb 1-G12): 79.99%
IC50 (3-LD3; coating antigen Hapten 2-OVA): 0.00124 µg/mL (≈ 0.00403 µM)
IC50 (3-LD3; coating antigen Hapten 3-OVA): 0.00062 µg/mL (≈ 0.00202 µM)
IC50 (3-LD3; coating antigen Hapten 4-OVA): 0.00184 µg/mL (≈ 0.00599 µM)
IC50 (2-LD2; coating antigen Hapten 1-OVA): 0.00947 µg/mL (≈ 0.0308 µM)
IC50 (2-LD2; coating antigen Hapten 2-OVA): 0.00485 µg/mL (≈ 0.0158 µM)
IC50 (2-LD2; coating antigen Hapten 3-OVA): 0.00154 µg/mL (≈ 0.00501 µM)
IC50 (2-LD2; coating antigen Hapten 4-OVA): 0.00073 µg/mL (≈ 0.00237 µM)
CR (1-F12; mAb 1-F12): 90.86%
CR (1-D6; mAb 1-D6): 6.10%
